Activity calls are given as the source filed them. The rule behind the calls is not given here.
What was measured:
Plasmodium falciparum [1] = assay: Antimalarial activity against Plasmodium falciparum W2; assay type: functional, organism-based
In short: (§1)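 Cultured P. falciparum parasites were exposed to compound, and inhibition of [³H]hypoxanthine uptake was measured to give the IC50. Values come from a single experiment.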

Plasmodium falciparum [2] = assay: Resistance index, IC50 of Plasmodium falciparum W2/IC50 Plasmodium falciparum D6; assay type: ADME, organism-based; conditions: in vitro
In short: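 Ratio of IC50 against P. falciparum W2 to IC50 against strain D6. Each IC50 comes from in vitro inhibition of [3H]hypoxanthine uptake by the parasites, with values from a single experiment.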

Plasmodium falciparum [3] = assay: Antimalarial activity against Plasmodium falciparum D6; assay type: functional, organism-based; in short: as §1
[4] = Metabolic stability in mouse liver microsomes; assay type: ADME, Microsome
Mus musculus = assay: Effect on survival of mice (Mus musculus) infected with Plasmodium berghei at 640 mg/kg, perorally; assay type: functional, organism-based; set-up: dose 640 mg/kg
In short: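 Mice were inoculated intraperitoneally on day 0 with 1.0 × 10⁶ P. berghei P-line-infected red cells. Compound was dissolved in DMSO, diluted with 0.5% hydroxyethylcellulose and 0.1% Tween, and given orally once daily on days 3–7 at 640 mg/kg/dose. Survival of five treated mice was compared with five untreated infected controls.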

| Compound | IC50 (Plasmodium falciparum [1]) [µM] | Ratio IC50 (Plasmodium falciparum [2]) | IC50 (Plasmodium falciparum [3]) [µM] | half-life [4] [min] | Activity (Mus musculus) |
| --- | --- | --- | --- | --- | --- |
| COc1cccc(OC)c1C(=O)/C=C/c1cccc2ccccc12 | 3.1 | 0.97 | 3.2 | – | – |
| COc1ccc(OC)c(C(=O)/C=C/c2cnc3ccccc3c2)c1 | 2.7 | 1.4 | 2 | – | – |
| COc1ccc(C(=O)/C=C/c2ccc3ccccc3n2)cc1F | 5.3 | 4.1 | 1.3 | – | – |
| COc1cc(F)ccc1C(=O)/C=C/c1ccnc2ccccc12 | 6.2 | 1 | 6 | – | – |
| COc1cc(OC)cc(C(=O)/C=C/c2cccc3ccccc23)c1 | 4.3 | 0.96 | 4.5 | – | – |
| COc1ccc(C(=O)/C=C/c2ccc3ccccc3n2)c(OC)c1 | 1.2 | 0.6 | 2 | – | – |
| COc1ccc(C(=O)/C=C/c2ccnc3ccccc23)cc1F | 3.2 | 3.4 | 0.93 | 30.6 | inactive |
| COc1ccc(OC)c(C(=O)/C=C/c2ccnc3ccccc23)c1 | 7.3 | 2.4 | 3 | – | – |
| O=C(/C=C/c1cnc2ccccc2c1)c1ccc(Cl)c(Cl)c1 | 12 | 3.9 | 3.1 | – | – |
| O=C(/C=C/c1cnc2ccccc2c1)c1cc(Cl)ccc1Cl | 1.7 | 2.7 | 0.62 | 24.6 | inactive |
| COc1ccc(C(=O)/C=C/c2ccnc3ccccc23)cc1Cl | 0.95 | 0.53 | 1.8 | – | – |
| COc1ccc(C(=O)/C=C/c2ccnc3ccccc23)cc1 | 10 | 1.9 | 5.4 | – | – |
| COc1cc(C(=O)/C=C/c2cnc3ccccc3c2)cc(OC)c1OC | 14 | 0.67 | 21 | – | – |
| COc1ccc(C(=O)/C=C/c2cnc3ccccc3c2)cc1Cl | 1.6 | 0.7 | 2.3 | – | – |
| O=C(/C=C/c1cnc2ccccc2c1)c1ccc(Cl)cc1Cl | 6.3 | 0.8 | 7.9 | – | – |
| COc1cccc(OC)c1C(=O)/C=C/c1ccnc2ccccc12 | 5.7 | 0.44 | 13 | – | – |
| COc1ccc(C(=O)/C=C/c2ccnc3ccccc23)c(OC)c1OC | > 14 | – | 2.6 | – | – |
| COc1ccc(C(=O)/C=C/c2ccnc3ccccc23)cc1OC | 0.5 | 0.57 | 0.88 | 15.6 | inactive |
| O=C(/C=C/c1ccc2ccccc2n1)c1ccc(F)cc1F | 1.3 | 0.57 | 2.3 | – | – |
| O=C(/C=C/c1ccnc2ccccc12)c1ccc(Cl)c(Cl)c1 | 0.8 | 0.47 | 1.7 | – | inactive |

| Compound | IC50 (Plasmodium falciparum [1]) [µM] | Ratio IC50 (Plasmodium falciparum [2]) | IC50 (Plasmodium falciparum [3]) [µM] | half-life [4] [min] | Activity (Mus musculus) |
| --- | --- | --- | --- | --- | --- |
| COc1ccc(C(=O)/C=C/c2cccc3ccccc23)cc1OC | 5 | 0.96 | 5.2 | – | – |
| O=C(/C=C/c1cnc2ccccc2c1)c1ccc(F)cc1F | 6.2 | 1.2 | 5 | – | – |
| O=C(/C=C/c1ccnc2ccccc12)c1cc(Cl)ccc1Cl | 0.23 | 1.2 | 0.19 | – | inactive |
| COc1ccc(C(=O)/C=C/c2cccc3ccccc23)cc1 | 10 | 1.1 | 9.1 | – | – |
| COc1ccc(C(=O)/C=C/c2cccc3ccccc23)c(OC)c1 | 4.6 | 0.94 | 4.9 | – | – |
| COc1ccc(OC)c(C(=O)/C=C/c2ccc3ccccc3c2)c1 | 5 | 0.91 | 5.5 | – | – |
| COc1ccc(C(=O)/C=C/c2cnc3ccccc3c2)c(OC)c1 | 3.3 | 0.7 | 4.8 | – | – |
| COc1cccc(OC)c1C(=O)/C=C/c1ccc2ccccc2c1 | 3.3 | 0.97 | 3.4 | – | – |
| O=C(/C=C/c1cnc2ccccc2c1)c1ccc(F)c(F)c1 | 5.8 | 0.68 | 8.5 | – | – |
| COc1ccc(F)cc1C(=O)/C=C/c1ccc2ccccc2n1 | 0.67 | 0.18 | 3.8 | – | – |
| COc1ccc(C(=O)/C=C/c2ccc3ccccc3n2)c(OC)c1OC | 3.3 | 1.1 | 2.9 | – | – |
| COc1ccc(C(=O)/C=C/c2cnc3ccccc3c2)c(OC)c1OC | 2.8 | 0.42 | 6.7 | – | – |
| COc1ccc(OC)c(C(=O)/C=C/c2cccc3ccccc23)c1 | 2.8 | 0.97 | 2.9 | – | – |
| COc1cc(F)ccc1C(=O)/C=C/c1cnc2ccccc2c1 | 1.5 | 1.4 | 1.1 | – | – |
| COc1ccc(C(=O)/C=C/c2cnc3ccccc3c2)c(F)c1 | 3.1 | 1.5 | 2.1 | – | – |
| COc1ccc(C(=O)/C=C/c2ccc3ccccc3n2)cc1 | > 17 | – | 4.7 | – | – |
| COc1ccc(C(=O)/C=C/c2ccnc3ccccc23)c(OC)c1 | 2 | 0.67 | 3 | – | – |
| COc1ccc(F)cc1C(=O)/C=C/c1cnc2ccccc2c1 | 1.1 | 2.4 | 0.46 | – | – |
| COc1cc(OC)cc(C(=O)/C=C/c2ccc3ccccc3c2)c1 | 9.5 | 1.3 | 7.4 | – | – |
| COc1ccc(C(=O)/C=C/c2ccc3ccccc3c2)cc1 | > 17 | – | > 17 | – | – |

| Compound | IC50 (Plasmodium falciparum [1]) [µM] | Ratio IC50 (Plasmodium falciparum [2]) | IC50 (Plasmodium falciparum [3]) [µM] | half-life [4] [min] | Activity (Mus musculus) |
| --- | --- | --- | --- | --- | --- |
| COc1ccc(C(=O)/C=C/c2cnc3ccccc3c2)cc1 | 3.3 | 1.8 | 1.8 | – | – |
| CCN(CC)CCCC(C)Nc1ccnc2cc(Cl)ccc12 (stereo not drawn) | – | – | – | – | Active |
| COc1cc(C(=O)/C=C/c2cccc3ccccc23)cc(OC)c1OC | 4.8 | 0.92 | 5.2 | – | – |
| COc1cc(OC)cc(C(=O)/C=C/c2cnc3ccccc3c2)c1 | 4.3 | 0.39 | 11 | – | – |
| COc1ccc(C(=O)/C=C/c2cccc3ccccc23)c(OC)c1OC | 5.8 | 1.3 | 4.3 | – | – |
| COc1ccc(C(=O)/C=C/c2ccc3ccccc3c2)c(OC)c1OC | > 14 | – | > 14 | – | – |
| COc1cccc(OC)c1C(=O)/C=C/c1cnc2ccccc2c1 | 1.1 | 0.53 | 2.2 | – | – |
| COc1ccc(C(=O)/C=C/c2cnc3ccccc3c2)cc1OC | 2.2 | 0.65 | 3.4 | – | – |
| COc1cc(C(=O)/C=C/c2ccc3ccccc3c2)cc(OC)c1OC | 6 | 0.91 | 6.6 | – | – |
| COc1ccc(C(=O)/C=C/c2ccnc3ccccc23)c(F)c1 | 4.5 | 1.9 | 2.4 | – | – |
| COc1ccc(C(=O)/C=C/c2cnc3ccccc3c2)cc1F | 2.7 | 1.7 | 1.6 | – | – |
| COc1ccc(F)cc1C(=O)/C=C/c1ccnc2ccccc12 | 4.1 | 0.8 | 5.1 | – | – |
| O=C(/C=C/c1ccnc2ccccc12)c1ccc(F)c(F)c1 | 5.7 | 0.61 | 9.4 | – | – |
| O=C(/C=C/c1cnc2ccccc2c1)c1cc(F)ccc1F | 7.8 | 1.4 | 5.6 | – | – |
| O=C(/C=C/c1ccnc2ccccc12)c1cc(F)ccc1F | 8.6 | 2.3 | 3.7 | – | – |
| COc1ccc(C(=O)/C=C/c2ccc3ccccc3c2)cc1OC | 7.7 | 0.79 | 9.8 | – | – |
| COc1ccc(Cl)cc1C(=O)/C=C/c1cnc2ccccc2c1 | 0.59 | 0.62 | 0.95 | – | – |
| O=C(/C=C/c1ccnc2ccccc12)c1ccc(Cl)cc1Cl | 18 | 2.9 | 6.2 | – | – |
| COc1ccc(C(=O)/C=C/c2ccc3ccccc3c2)c(OC)c1 | > 16 | – | 8.7 | – | – |
